This note sets out measurements from ChEMBL document CHEMBL1165985, “Dihydro-beta-agarofuran sesquiterpenes and pentacyclic triterpenoids from the root bark of Osyris lanceolata” (2010).

Test [1] relates to Radical scavenging activity. Description: Antioxidant activity assessed as DPPH radical scavenging activity after 30 mins. It counts as functional. A digest of the protocol:
(§1)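 Semiquantitative TLC-based DPPH radical scavenging, followed over an 8 h period with readings at 30 min, 2 h and 8 h. Activity is expressed as the minimum inhibitory quantity (MIQ, µg) on the plate. Run in duplicate.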
On the technique in general: Loss of DPPH colour is used to gauge radical scavenging.

In test [2] the test system is Radical scavenging activity. Description: Antioxidant activity assessed as DPPH radical scavenging activity after 2 hrs. It counts as functional. A digest of the protocol:
as §1

For test [3], the system named is Radical scavenging activity. Description: Antioxidant activity assessed as DPPH radical scavenging activity after 8 hrs. It is filed as functional. The procedure, abridged:
as §1

For test [4], the system named is Bacillus subtilis. Put plainly: Antimicrobial activity against Bacillus subtilis ATCC 6633 by agar overlay technique. It is filed as functional. A digest of the protocol: (§2)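 Adapted agar overlay technique. Strains came from a university microbiology collection. Media were nutrient broth, nutrient agar, mycological peptone and Sabouraud dextrose agar.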
Test [5] concerns Staphylococcus aureus. Put plainly: Antimicrobial activity against Staphylococcus aureus ATCC 9144 by agar overlay technique. It counts as functional. A digest of the protocol:
as §2

For test [6], the system named is Pseudomonas aeruginosa. Put plainly: Antimicrobial activity against Pseudomonas aeruginosa NCTC 10332 by agar overlay technique. It is filed as functional. The procedure, abridged:
as §2

In another test the test system is Escherichia coli. Description: Antimicrobial activity against Escherichia coli ATCC 11229 by agar overlay technique. It is filed as functional. A digest of the protocol:
as §2

A further test deals with Candida albicans. Description: Antimicrobial activity against Candida albicans ATCC 10231 by agar overlay technique. It is filed as functional. A digest of the protocol: as §2
For test [7], the system named is Bacillus subtilis. Description: Antimicrobial activity against Bacillus subtilis ATCC 6633 at 100 ug by agar overlay technique. It is filed as functional, organism-based.
The subject of test [8] is Staphylococcus aureus. Put plainly: Antimicrobial activity against Staphylococcus aureus ATCC 9144 at 100 ug by agar overlay technique. It counts as functional, organism-based.
The test system of test [9] is Pseudomonas aeruginosa. Description: Antimicrobial activity against Pseudomonas aeruginosa NCTC 10332 at 100 ug by agar overlay technique. It is filed as functional, organism-based.

Calls of active or inactive are those of the source. No cut-off for these calls is given here.

For `O=C(O)c1cc(O)c(O)c(O)c1`, the MIC in test [1], in test [2] and in test [3] was 0.01 µg throughout.
Take `C[C@@H]1CC(=O)[C@H](OC(=O)c2ccoc2)[C@@]2(C)[C@@H](OC(=O)c3ccoc3)C[C@@H]3C[C@]12OC3(C)C`: the MIC in the test with Bacillus subtilis [4] came to 10 µg; with Staphylococcus aureus [5], 50 µg; in the test with Pseudomonas aeruginosa [6], 10 µg; against Escherichia coli it was 10 µg; in the test on Candida albicans, 0.5 µg; in [2] it was 10 µg. Also, the MIC in test [3] worked out at 10 µg. Also, the MIC result in test [1] was “inactive”.
Take `CC1=CC(=O)[C@H](OC(=O)c2ccoc2)[C@@]2(C)[C@@H](OC(=O)c3ccoc3)C[C@@H]3C[C@]12OC3(C)C`: the MIC was determined as 50 µg in the test on Escherichia coli, 10 µg against Candida albicans, 50 µg in test [2] and 10 µg in test [3]. Further, the outcome in the test on Bacillus subtilis [7], in the test on Staphylococcus aureus [8] and with Pseudomonas aeruginosa [9] was inactive. In addition, the MIC result in test [1] was “inactive”.
For the molecule `C[C@@H]1CC[C@H](OC(=O)c2ccoc2)[C@@]2(C)[C@@H](OC(=O)c3ccoc3)C[C@@H]3C[C@]12OC3(C)C`, the MIC is 0.5 µg against Bacillus subtilis [4]; 10 µg with Staphylococcus aureus [5]; 0.5 µg with Pseudomonas aeruginosa [6]; 10 µg in the test with Escherichia coli; 0.01 µg in the test with Candida albicans; 10 µg in [2]. Besides, the MIC in [3] is 10 µg. In addition, in test [1], the MIC entry is “inactive”.
Consider `O=C(N[C@H](CO)[C@H](O)c1ccc([N+](=O)[O-])cc1)C(Cl)Cl` [CHLORAMPHENICOL], for which the MIC in the test on Bacillus subtilis [4], in the test on Staphylococcus aureus [5], against Pseudomonas aeruginosa [6] and in the test with Escherichia coli was 0.001 µg in each case.
Consider `C[C@H]1C(=O)CC[C@@H]2[C@]1(C)CC[C@H]1[C@@]2(C)CC[C@@]2(C)[C@H]3C[C@@](C)(C(=O)O)CC[C@]3(C)CC[C@]12C` [OCTANDRONIC ACID], for which the MIC against Bacillus subtilis [4] was determined as 0.01 µg; against Staphylococcus aureus [5], 0.5 µg; in the test with Pseudomonas aeruginosa [6], 0.01 µg; in the test with Escherichia coli, 0.01 µg; in the test with Candida albicans it was 0.01 µg; in test [3] it was 10 µg. In addition, the MIC entry in [1] and in test [2] was “inactive” throughout.
For `C=C(C)[C@@H]1CC[C@]2(C)[C@H](CC=C3[C@@H]4C[C@](C)(C(=O)O)CC[C@]4(C)CC[C@]32C)[C@@]1(C)CCC(=O)O`, the MIC in the test on Bacillus subtilis [4] turned out to be 0.01 µg; against Staphylococcus aureus [5] it was 0.001 µg; against Pseudomonas aeruginosa [6], 0.01 µg; with Escherichia coli, 0.01 µg; in the test on Candida albicans, 0.001 µg; in test [3], 10 µg. Besides, the MIC result in [1] and in [2] was “inactive” throughout.
On to `O=C1O[C@H]([C@@H](O)CO)C(O)=C1O`, for which the results for the MIC in test [1], in test [2] and in test [3] were 10 µg, 0.5 µg and 0.01 µg, respectively.
`Clc1ccc(COC(Cn2ccnc2)c2ccc(Cl)cc2Cl)c(Cl)c1` (stereo unspecified) [MICONAZOLE] showed an MIC with Candida albicans of 0.001 µg.
